Laboratory results: ChEMBL document CHEMBL4257441, “Protection effect of intracellular melanin from Lachnum YM156 and Haikunshenxi capsule combination on adenine-induced chronic renal failure in mice” (Medchemcomm, 2017)
Activity calls are given as the source filed them. The rule behind the calls is not given here.

How the values were obtained:
[1] = tested on: Mus musculus; experiment: Protective effect against adenine-induced chronic renal failure in ig dosed Kunming mouse assessed as increase in total protein levels in serum administered as qd for 4 successive weeks by coomassie brilliant blue method; format: functional, organism-based
Procedure, shortened: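 Adenine-fed CRF model in male Kunming mice (20 ± 5 g) housed at 18–20 °C on a 12 h light/dark cycle. Oral dosing at 100 or 200 mg kg–1, with or without Haikunshenxi capsule; ten mice per group. Serum creatinine, BUN, total protein and albumin measured, each group compared with the model group.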

[2] = tested on: Mus musculus; experiment: Protective effect against adenine-induced chronic renal failure in Kunming mouse assessed as weight growth rate at 100 mg/kg, ig qd administered for 4 successive weeks measured 24 hrs post last dose (reference value: 32.42 +/- 1.43%); format: functional
Procedure, shortened: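 Male Kunming mice (20 ± 5 g) were housed on a 12 h light/dark cycle at 18–20 °C. Chronic renal failure was induced by long-term dietary adenine. The melanin was given orally at 100 or 200 mg kg–1, alone or with Haikunshenxi capsule as positive drug, with ten mice per group. Weight growth rate (%) and kidney index (mg g–1) were recorded.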

[3] = tested on: Mus musculus; experiment: Protective effect against adenine-induced chronic renal failure in Kunming mouse assessed as weight growth rate at 200 mg/kg, ig qd administered for 4 successive weeks with haikunshenxi capsule measured 24 hrs post last dose (reference value: 32.42 +/- 1.43%); format: functional
Procedure, shortened: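 Male Kunming mice (20 ± 5 g) kept on a 12 h light/dark cycle at 18–20 °C on a standard diet. CRF induced by chronic dietary adenine. Test material given orally at 100 or 200 mg kg–1, alone or with Haikunshenxi capsule, alongside normal, model and capsule-only groups; ten mice per group. Weight growth rate recorded in %, kidney index in mg g–1.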

[4] = tested on: Mus musculus; experiment: Protective effect against adenine-induced chronic renal failure in Kunming mouse assessed as nephridial CAT levels at 200 mg/kg, ig qd administered for 4 successive weeks with haikunshenxi capsule by visible spectrometry method (reference value: 44.13 +/- 1.25 U/mg); format: functional
[5] = tested on: Mus musculus; experiment: Protective effect against adenine-induced chronic renal failure in Kunming mouse assessed as nephridial GSH-PX levels at 200 mg/kg, ig qd administered for 4 successive weeks with haikunshenxi capsule by colorimetric method (reference value: 688.45 +/- 12.67 U/L); format: functional
[6] = tested on: Mus musculus; experiment: Protective effect against adenine-induced chronic renal failure in Kunming mouse assessed as nephridial GSH levels at 100 mg/kg, ig qd administered for 4 successive weeks with haikunshenxi capsule by colorimetric method (reference value: 3.05 +/- 0.11 mg/g); format: functional
[7] = tested on: Mus musculus; experiment: Protective effect against adenine-induced chronic renal failure in Kunming mouse assessed as nephridial GSH levels at 200 mg/kg, ig qd administered for 4 successive weeks with haikunshenxi capsule by colorimetric method (reference value: 3.05 +/- 0.11 mg/g); format: functional
[8] = tested on: Mus musculus; experiment: Protective effect against adenine-induced chronic renal failure in Kunming mouse assessed as nephridial MDA levels at 200 mg/kg, ig qd administered for 4 successive weeks by thiobarbituric acid method (reference value: 5.05 +/- 0.15 nmol/ml); format: functional
[9] = tested on: Mus musculus; experiment: Protective effect against adenine-induced chronic renal failure in ig dosed Kunming mouse assessed as increase in nephridial GSH levels administered as qd for 4 successive weeks by colorimetric method; format: functional, organism-based
Procedure, shortened: (§1)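 Male Kunming mice (20 ± 5 g) given dietary adenine to induce CRF, then dosed orally at 100 or 200 mg kg–1, with or without Haikunshenxi capsule; n = 10 per group. Kidney homogenate assayed for SOD and CAT (U mg–1 protein), GSH-Px (U L–1), GSH (mg g–1 protein) and MDA (nmol mL–1).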

[10] = tested on: Mus musculus; experiment: Protective effect against adenine-induced chronic renal failure in ig dosed Kunming mouse assessed as increase in nephridial SOD levels administered as qd for 4 successive weeks with haikunshenxi capsule by hydroxylamine method; format: functional, organism-based; procedure, shortened: as §1
[11] = tested on: Mus musculus; experiment: Protective effect against adenine-induced chronic renal failure in Kunming mouse assessed as nephridial TNF-alpha levels at 100 mg/kg, ig qd administered for 4 successive weeks (reference value: 250.15 +/- 8.10 pg/ml); format: functional
[12] = tested on: Mus musculus; experiment: Protective effect against adenine-induced chronic renal failure in Kunming mouse assessed as nephridial TNF-alpha levels at 200 mg/kg, ig qd administered for 4 successive weeks with haikunshenxi capsule (reference value: 250.15 +/- 8.10 pg/ml); format: functional
[13] = tested on: Mus musculus; experiment: Protective effect against adenine-induced chronic renal failure in Kunming mouse assessed as nephridial IL-1beta levels at 100 mg/kg, ig qd administered for 4 successive weeks (reference value: 18.34 +/- 0.25 pg/ml); format: functional
[14] = tested on: Mus musculus; experiment: Protective effect against adenine-induced chronic renal failure in Kunming mouse assessed as nephridial IL-1beta levels at 200 mg/kg, ig qd administered for 4 successive weeks with haikunshenxi capsule (reference value: 18.34 +/- 0.25 pg/ml); format: functional
[15] = tested on: Mus musculus; experiment: Protective effect against adenine-induced chronic renal failure in Kunming mouse assessed as nephridial IL-6 levels at 100 mg/kg, ig qd administered for 4 successive weeks (reference value: 20.85 +/- 0.11 pg/ml); format: functional
[16] = tested on: Mus musculus; experiment: Protective effect against adenine-induced chronic renal failure in Kunming mouse assessed as nephridial IL-6 levels at 100 mg/kg, ig qd administered for 4 successive weeks with haikunshenxi capsule (reference value: 20.85 +/- 0.11 pg/ml); format: functional
[17] = tested on: Mus musculus; experiment: Protective effect against adenine-induced chronic renal failure in Kunming mouse assessed as nephridial IL-6 levels at 200 mg/kg, ig qd administered for 4 successive weeks with haikunshenxi capsule (reference value: 20.85 +/- 0.11 pg/ml); format: functional
[18] = tested on: Mus musculus; experiment: Protective effect against adenine-induced chronic renal failure in ig dosed Kunming mouse assessed as decrease in nephridial IL-1beta levels administered as qd for 4 successive weeks with haikunshenxi capsule; format: functional, organism-based
Procedure, shortened: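 CRF model made by chronic dietary adenine in male Kunming mice (20 ± 5 g); oral dosing at 100 or 200 mg kg–1, alone or with Haikunshenxi capsule; ten mice per group. Kidney tissue TNF-α, IL-1β and IL-6 measured as pg per mg protein, and iNOS activity as U mg–1 protein.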

[19] = tested on: Mus musculus; experiment: Protective effect against adenine-induced chronic renal failure in Kunming mouse assessed as reduction in number of adenine crystals in kidney at 200 mg/kg, ig qd administered for 4 successive weeks by haematoxylin and eosin dye-based optical microscopic method; format: functional, organism-based
Procedure, shortened: (§2)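 Kidneys were taken from male Kunming mice given an adenine diet plus oral melanin (100 or 200 mg kg–1), with or without Haikunshenxi capsule, ten per group. Histological sections were examined at 400× for glomeruli, tubules, adenine crystals, tubular atrophy and interstitial fibrosis.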

[20] = tested on: Mus musculus; experiment: Protective effect against adenine-induced chronic renal failure in Kunming mouse assessed as reduction in interstitial fibrosis in kidney at 200 mg/kg, ig qd administered for 4 successive weeks by haematoxylin and eosin dye-based optical microscopic method; format: functional, organism-based; procedure, shortened: as §2
[21] = tested on: Mus musculus; experiment: Protective effect against adenine-induced chronic renal failure in Kunming mouse assessed as reduction in number of adenine crystals at 200 mg/kg, ig qd administered for 4 successive weeks with haikunshenxi capsule by haematoxylin and eosin dye-based optical microscopic method; format: functional, organism-based; procedure, shortened: as §2
[22] = tested on: Mus musculus; experiment: Protective effect against adenine-induced chronic renal failure in Kunming mouse assessed as reduction in interstitial fibrosis at 200 mg/kg, ig qd administered for 4 successive weeks with haikunshenxi capsule by haematoxylin and eosin dye-based optical microscopic method; format: functional, organism-based; procedure, shortened: as §2

SMILES: Cc1c(=O)c(=O)c2c3c[nH]c4c(C)c(=O)c(=O)c(c5c[nH]c1c52)c43
- Activity [1]: Dose-dependent effect
- Activity [2]: 50.12%
- Activity [3]: 56.64%
- Activity [4]: 76.47 U/mg
- Activity [5]: 878.91 U/L
- Activity [6]: 5.23 mg/g
- Activity [7]: 5.38 mg/g
- Activity [8]: 3.74 nmol/mL
- Activity [9]: Dose-dependent effect
- Activity [10]: Dose-dependent effect
- Activity [11]: 218.12 pg/mL
- Activity [12]: 84.35 pg/mL
- Activity [13]: 17.66 pg/mL
- Activity [14]: 13.81 pg/mL
- Activity [15]: 18.27 pg/mL
- Activity [16]: 12.07 pg/mL
- Activity [17]: 10.74 pg/mL
- Activity [18]: Dose-dependent effect
- Activity [19]: Active
- Activity [20]: Active
- Activity [21]: Active
- Activity [22]: Active
